Data set [1] can be described thus: melting temperature; fluorescence melt of hairpins on a sequencing array, two-state fit, raised by 9.35 °C to match UV melts. To be noted: sodium 0.088 M. The method, boiled down: (§1)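 Melting temperature and folding enthalpy were obtained by bootstrapped two-state fitting. Fits used Cy3 fluorescence of library hairpins with annealed Cy3 and quencher oligos on a sequenced MiSeq flow cell, imaged in 50 mM Na-HEPES pH 8.0, 25 mM NaCl in 2.5 °C steps up to 60 °C and normalised to pre-quench Cy3 and control constructs. Four replicates were combined by inverse-variance weighting, and fitted temperatures were raised by 9.35 °C to match UV melts.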

A short description of data set [2]: folding enthalpy; higher = less favourable; fluorescence melt of hairpins on a sequencing array, two-state fit. Conditions: sodium 0.088 M. The method, boiled down: as §1

Turning to CTGTCGAAAGACAG (((((....))))), in data set [1], the Tm is 67.5 °C. Further, the folding enthalpy in data set [2] was -21.3 kcal/mol.

For the sequence GATCAGCCGCCTGATC ((((((....)))))), the Tm in data set [1] amounted to 50.5 °C. In addition, the folding enthalpy in data set [2] is -32.5 kcal/mol.

Consider GATCACGTAGGTGATC ((((((....)))))), for which the Tm in data set [1] stood at 63.9 °C. Also, the folding enthalpy in data set [2] is -39 kcal/mol.

For CGGTGGCGGAAACGCCCG (((..(((....)))))), in data set [1], the Tm was 47 °C. Besides, the folding enthalpy in data set [2] is -11.5 kcal/mol.

Regarding GCATTGCGAAAGCAAAGC ((.((((....)))).)), the Tm in data set [1] amounted to 58 °C. For the same sequence, the folding enthalpy in data set [2] was -18.6 kcal/mol.

On to GCTCGAGGAAACCCGAGC (((((.(....).))))), for which the Tm in data set [1] amounted to 54.3 °C. The folding enthalpy in data set [2] is -30.9 kcal/mol.

GGCATCGGAAACGGTGCC ((((.((....)).)))): the Tm in data set [1] was 60.5 °C. The folding enthalpy in data set [2] is -29.8 kcal/mol.

For GATCCTACAAGGATC ((((((...)))))), the Tm in data set [1] was 54.5 °C. In addition, the folding enthalpy in data set [2] was -33.6 kcal/mol.

As for GTCCTTGGAAACAAAGAC (((.(((....))).))), the Tm in data set [1] was 30.4 °C. Further, the folding enthalpy in data set [2] is -13.3 kcal/mol.

For the sequence GATCCTTCAAAGGATC ((((((....)))))), the Tm in data set [1] was 52.9 °C. Further, in data set [2], the folding enthalpy is -33.5 kcal/mol.

Turning to GGGATTCGAAAGAACCCC (((.(((....))).))), in data set [1], the Tm was determined as 49.9 °C. Moreover, the folding enthalpy in data set [2] is -34 kcal/mol.

For GATCCCGAGCGGGATC ((((((....)))))), the Tm in data set [1] was determined as 61.6 °C. In addition, in data set [2], the folding enthalpy was -40.5 kcal/mol.

As for GGCGCAGGAAACTGCGTC (.(((((....))))).), the Tm in data set [1] worked out at 66.1 °C. In data set [2], the folding enthalpy is -20.6 kcal/mol.

On to GGGGCGCCGAAAGGCCCC (((..(((....)))))), for which, in data set [1], the Tm worked out at 66.1 °C. Besides, in data set [2], the folding enthalpy is -15 kcal/mol.

As for GTACTCGAAAGAGGGTAC ((((((....)))..))), the Tm in data set [1] turned out to be 33.7 °C. Further, the folding enthalpy in data set [2] is -14.2 kcal/mol.

Take GTGTGCGAAAGCATGCAC ((((((....)))..))): the Tm in data set [1] is 45.1 °C. The folding enthalpy in data set [2] was -16.1 kcal/mol.

With GATCCCAGCCGGGATC ((((((....)))))), in data set [1], the Tm was determined as 64.2 °C. Besides, the folding enthalpy in data set [2] was -32.8 kcal/mol.

With CGCGCGGAAACGCACGCG ((((((....)))..))), in data set [1], the Tm amounted to 57.1 °C. For the same sequence, in data set [2], the folding enthalpy was -22.1 kcal/mol.

Turning to GACCAGCGAAAGCTAGTC (((.(((....))).))), the Tm in data set [1] came to 44.8 °C. The folding enthalpy in data set [2] is -23.1 kcal/mol.

Consider GGACAGCGAAAGCTATCC (((.(((....))).))), for which the Tm in data set [1] is 45 °C. The folding enthalpy in data set [2] was -24.7 kcal/mol.

For GATTACGGAAACGTGATC (((.(((....))).))), in data set [1], the Tm worked out at 45.9 °C. In addition, the folding enthalpy in data set [2] is -37.1 kcal/mol.

On to GCATGACGAAAGTCTGC (((.(((....)))))), for which the Tm in data set [1] amounted to 53.9 °C. In addition, in data set [2], the folding enthalpy was -29 kcal/mol.

As for GGAAGCGAAAGCTATCC ((((((....))).))), in data set [1], the Tm came to 40.9 °C. Besides, the folding enthalpy in data set [2] is -14.6 kcal/mol.

GTTCTCCGAAAGGATAAC (((.(((....))).))): in data set [1], the Tm was 41.2 °C. The folding enthalpy in data set [2] is -26.4 kcal/mol.

As for GGAAGTGGAAACGCTTTC (.(((.(....).))).), in data set [1], the Tm was 31.4 °C. For the same sequence, the folding enthalpy in data set [2] was -19.6 kcal/mol.

Take GAATTTGGAAACAGATTC ((((.((....)).)))): in data set [1], the Tm was 33.3 °C. In data set [2], the folding enthalpy was -25.2 kcal/mol.

As for GCGGCAGCCGC ((((...)))), the Tm in data set [1] was determined as 61.7 °C. In addition, in data set [2], the folding enthalpy was -10.9 kcal/mol.

As to GATGACGAAAGTCTGATC ((((((....)))..))), the Tm in data set [1] was determined as 33.1 °C. Also, in data set [2], the folding enthalpy is -12.1 kcal/mol.

Consider GGTGCCCGAAAGGGTACC (((.(((....))).))), for which, in data set [1], the Tm was 68.2 °C. For the same sequence, the folding enthalpy in data set [2] is -33.4 kcal/mol.

Regarding GACGGGCGAAAGCCTGTC (((.(((....))).))), the Tm in data set [1] is 67.3 °C. Moreover, the folding enthalpy in data set [2] is -26.2 kcal/mol.

In the case of GCTGAGGGAAACCTTGGC ((..(((....)))..)), the Tm in data set [1] was determined as 38.1 °C. Also, in data set [2], the folding enthalpy was -26.6 kcal/mol.

As for GATCACGAAAGTGCGATC ((((((....)))..))), the Tm in data set [1] worked out at 29.5 °C. In addition, the folding enthalpy in data set [2] is -16.3 kcal/mol.

As to GTGTGAGAAATCACAC ((((((....)))))), the Tm in data set [1] came out at 55.8 °C. For the same sequence, the folding enthalpy in data set [2] was -30.9 kcal/mol.

As for GCTGTGCGAAAGCAGTGC ((..(((....)))..)), the Tm in data set [1] worked out at 46.6 °C. Further, in data set [2], the folding enthalpy was -15.8 kcal/mol.

As for GCGCTGTCGAAAGACCGC (((..(((....)))))), in data set [1], the Tm is 52.3 °C. Moreover, in data set [2], the folding enthalpy was -22.8 kcal/mol.

For the sequence GATCTAGTGGTAGATC ((((((....)))))), the Tm in data set [1] was determined as 38 °C. The folding enthalpy in data set [2] was -28 kcal/mol.

As to GATCACAACCGTGATC ((((((....)))))), the Tm in data set [1] turned out to be 57.2 °C. The folding enthalpy in data set [2] was -39.2 kcal/mol.
